# Only some compounds are listed: those with a hit (about 2.9% of all), similar ones and a draw of the others.
# TRPC4 block: blocks the mouse TRPC4 cation channel; Q9QUQ5; HEK293 TRPC4beta/mu-opioid, DAMGO-evoked Fluo4 calcium flux; hits give low values; B-score at 10 µM; actives 0.39% (n = 300,000); AID 2247;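 active means B-score over 3 SD under the library average, no early fluorescence shift, positive overall ratio signal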
# Target sequence (Q9QUQ5 whole entry, looked up): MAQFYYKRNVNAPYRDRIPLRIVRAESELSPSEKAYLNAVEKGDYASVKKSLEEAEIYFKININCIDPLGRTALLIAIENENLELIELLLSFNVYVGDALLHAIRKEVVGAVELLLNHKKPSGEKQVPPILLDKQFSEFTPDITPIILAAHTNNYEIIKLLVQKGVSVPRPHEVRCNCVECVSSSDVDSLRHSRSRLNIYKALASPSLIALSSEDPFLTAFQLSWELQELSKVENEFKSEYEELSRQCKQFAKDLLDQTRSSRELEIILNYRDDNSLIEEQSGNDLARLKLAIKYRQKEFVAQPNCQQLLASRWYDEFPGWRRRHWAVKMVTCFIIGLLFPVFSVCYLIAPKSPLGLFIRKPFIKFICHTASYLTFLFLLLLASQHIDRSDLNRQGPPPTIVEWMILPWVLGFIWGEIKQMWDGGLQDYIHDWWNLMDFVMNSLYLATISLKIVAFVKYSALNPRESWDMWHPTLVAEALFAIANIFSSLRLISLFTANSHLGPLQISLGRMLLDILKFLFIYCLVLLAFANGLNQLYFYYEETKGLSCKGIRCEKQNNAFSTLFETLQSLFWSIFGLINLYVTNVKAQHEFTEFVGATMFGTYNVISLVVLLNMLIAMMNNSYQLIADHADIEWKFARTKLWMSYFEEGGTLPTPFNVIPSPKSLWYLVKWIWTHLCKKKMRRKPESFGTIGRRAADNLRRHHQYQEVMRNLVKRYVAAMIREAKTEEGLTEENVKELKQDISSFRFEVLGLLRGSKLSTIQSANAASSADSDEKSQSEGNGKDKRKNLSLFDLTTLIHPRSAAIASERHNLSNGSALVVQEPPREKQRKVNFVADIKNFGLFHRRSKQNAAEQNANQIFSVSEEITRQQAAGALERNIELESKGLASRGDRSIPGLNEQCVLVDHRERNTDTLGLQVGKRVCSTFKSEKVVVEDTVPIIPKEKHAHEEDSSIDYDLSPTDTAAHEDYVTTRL
#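 Assay system: HEK293 cells with stable TRPC4beta plus mu-opioid receptor expression; Probe or stimulus: DAMGO in two steps, submaximal then maximal; Dosing: single-point compound dosing; Measured by: Fluo4 calcium-dye fluorescence, kinetic read; Read-out basis: B score from integrated Fluo4 fluorescence ratio.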
# TRPC6 inh: blocks the mouse TRPC6 cation channel; Q61143; AID 2553; actives 1.1% (n = 310,000); B-score at 10 µM; HEK293-TRPC6, membrane potential dye, ACh-evoked depolarization; hits give low values;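 active means B-score under library mean minus 3 SD, initial fluorescence not abnormally high, positive integrated signal ratio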;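 further: B-score derived from integrated fluorescence ratio over the kinetic read; more negative B-score means stronger inhibition of depolarization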
# TRPC4 act: TRPC4 (mouse) channel activation | Q9QUQ5 | actives 0.49% (n = 310,000) | HEK293 TRPC4beta/mu-opioid, Fluo4 calcium fluorescence; hits give high values | B-score at 10 µM;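 active means B-score above 5 SD of library B-scores, and initial fluorescence ratio not above library mean plus 5 SD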;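 further: positive B-score marks a calcium rise read as TRPC4 activation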
#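 Incubation: 45 min room-temperature Fluo4 loading, 110 s read / System: HEK293 cells stably co-expressing mouse TRPC4beta and mu-opioid receptor / Signal: Fluo4 fluorescence, kinetic / Control set: buffer (low) and maximal DAMGO (high) / Measure: integrated baseline-normalised fluorescence ratio, converted to per-well B score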
# TRPC4 potent: allosterically enhances the mouse TRPC4 cation channel. HEK293 TRPC4beta/mu-opioid, DAMGO EC20, Fluo-4 Ca2+ flux; hits give high values. B-score at 10 µM. actives 0.42% (n = 310,000);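 active means B-score of calcium response area above 5 SD of library B-scores, with initial fluorescence ratio within 5 SD of library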;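 further: B-score of integrated fluorescence ratio over time as area under calcium response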
# TRPC6 act: activators of mouse TRPC6 channel; AID 2550; HEK293-TRPC6 membrane potential dye fluorescence; hits give high values; Q61143; B-score at 10 µM; actives 0.13% (n = 310,000);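 active means B-score of the integrated fluorescence ratio above library mean plus 3 SD, and starting fluorescence ratio within library mean plus 5 SD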;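 further: higher score means more depolarization so channel activation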
# Kir21 inh: inhibitors of mouse Kir2.1 inward-rectifier potassium channel. P35561. HEK293-Kir2.1, FluxOR thallium flux fluorescence; hits give low values. B-score at 10 µM. actives 0.85% (n = 310,000). AID 1672;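 active means fluorescence ratio B-score at or below minus 3 SD of library scores, with starting-brightness B-score within 2 SD, cut at about -4.2 in these data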;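 further: channel flux triggered by added potassium and thallium sulfate stimulus; B-score of peak minus minimum fluorescence over baseline after thallium stimulus; more negative B-score means stronger Kir2.1 block with less thallium influx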
# TRPC4 sel inh 2: second selectivity test of TRPC6 inhibitors: effect on mouse TRPC4. shares compounds with TRPC6 inh. HEK293 TRPC4/MOR, membrane potential dye fluorescence; channel activated by saturating DAMGO dose. inhibition, % at 10 µM. actives 42% (n = 920);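 active means compounds whose fluorescence signal differed from control wells by over 3 SD, either direction, in both duplicate plates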
# TRPC4 spec: tests whether TRPC6 inhibitors also affect mouse TRPC4; shares compounds with TRPC6 inh; HEK293 TRPC4/mu-opioid, membrane potential fluorescence; actives 61% (n = 920); activity change, negative = inhibition, % at 10 µM;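 active means rise or fall in signal beyond 3 SD of buffer-only wells in both replicate plates, either sign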;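 further: integrated kinetic ratio of fluorescence range over baseline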
# HEK293 MPD ctr 2-1: parental HEK293 nonspecific activity of TRPC6 inhibitors, second screen. shares compounds with TRPC6 inh. parental HEK293 membrane potential dye fluorescence; maximal acetylcholine challenge after compound addition. signal change vs control, % at 10 µM. actives 31% (n = 920);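 active means membrane potential signal moving either way by over 3 SD of the maximum-effect control, in both duplicate plates, meaning non-specific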
# HEK293 MPD ctr-1: parental HEK293 nonspecific activity of TRPC6 inhibitors | shares compounds with TRPC6 inh | parental HEK293 membrane potential dye fluorescence | membrane potential signal change, % at 10 µM | actives 60% (n = 920);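 active means membrane potential signal shifting up or down by more than 3 SD of buffer-only wells, on both duplicate plates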
# HEK293 MPD ctr-2: parental HEK293 nonspecific activity of TRPC6 modulators; shares compounds with TRPC6 inh; membrane potential dye fluorescence; membrane potential signal change, % at 10 µM; actives 51% (n = 2,400); AID 488924;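 active means membrane potential signal moves up or down beyond 5 SD from buffer-only wells, on both duplicate plates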
# HEK293 MPD ctr 2-2: second counter-screen for TRPC6 modulators: effect in parental HEK293 cells | actives 14% (n = 2,400) | shares compounds with TRPC6 inh | AID 488926 | membrane potential dye fluorescence; after compound, maximal acetylcholine stimulation | inhibition, % at 10 µM;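 active means membrane potential signal drops by more than 5 SD from the mean control signal, in both duplicate plates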;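 further: plate controls were acetylcholine ECmax control wells for no effect and buffer only wells for full effect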
# TRPC4 ctr mod: mouse TRPC4 off-target activity of TRPC6 modulators | shares compounds with TRPC6 inh | HEK293 TRPC4/mu-opioid, membrane potential fluorescence | percent change from control (negative = decrease, positive = increase), % at 10 µM | actives 69% (n = 2,400);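 active means membrane potential signal moved up or down beyond 5 SD of buffer control wells, in both duplicate plates, actives on both sides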;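 further: plate controls were assay buffer wells for no effect and DAMGO maximal-effect wells for full effect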
# TRPC4 ctr inh 2: second selectivity test of TRPC6 modulators against mouse TRPC4; shares compounds with TRPC6 inh; HEK293 TRPC4/mu-opioid, membrane potential dye fluorescence; stimulated with maximal-effect DAMGO; inhibition, % at 10 µM; actives 55% (n = 2,400); AID 488928;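 active means drop in membrane potential signal beyond 5 SD of the control wells in both duplicate plates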;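 further: TRPC4 counter screen for TRPC6 hits run under conditions tuned for TRPC6 not TRPC4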
# TRPC6 inh conf: mouse TRPC6 inhibitor confirmation; AID 488960; shares compounds with TRPC6 inh; actives 43% (n = 3,300); HEK293-TRPC6, membrane potential dye, ACh-evoked depolarization; inhibition, % at 10 µM;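 active means fluorescence ratio falls more than 5 SD below the full-stimulation control mean, in both duplicate runs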;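 further: integrated fluorescence ratio of peak minus minimum over baseline after agonist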
# TRPC6 act conf: confirmation of mouse TRPC6 activators; shares compounds with TRPC6 inh; HEK293-TRPC6 membrane potential dye fluorescence, FDSS; activation, % at 10 µM; actives 11% (n = 2,800);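 active means ratio signal rise beyond 5 SD above unstimulated control wells' mean, seen in both duplicate runs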;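 further: plate controls were buffer EC0 wells for no effect and acetylcholine ECmax response for full effect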
# An asterisk follows results filed as active; i = inactive; / = no result shown; + = active, no number.
SMILES,TRPC4 block,TRPC6 inh,TRPC4 act,TRPC4 potent,TRPC6 act,Kir21 inh,HEK293 MPD ctr-2,HEK293 MPD ctr 2-2,TRPC4 ctr mod,TRPC4 ctr inh 2,TRPC6 inh conf,TRPC6 act conf,others
CCC(C(=O)NC1CCCCC1)n1c(SCc2cccc(F)c2)nc2ccncc21 (stereo not drawn),i,-5.1*,i,i,i,1.1,i,i,i,i,i,i,
COc1cc2c(cc1OC)C1(Nc3c-2c(Cc2ccccc2)nn3-c2ccccc2)C(=O)Nc2ccccc21 (stereo not drawn),i,-6.8*,i,i,i,1.7,/,/,/,/,i,i,TRPC4 sel inh 2=i;TRPC4 spec=-9.5%*;HEK293 MPD ctr 2-1=i;HEK293 MPD ctr-1=i
COc1ccc(-n2c(O)c(/C=N/NS(=O)(=O)c3ccc(C)cc3)c3ccccc3c2=O)cc1OC,i,i,i,i,29*,-6.4,242%*,i,11%*,i,i,96%*,
Cc1cc(N2CCC(C)CC2)c(F)cc1[N+](=O)[O-],i,i,i,i,i,0.19,/,/,/,/,/,/,
CC(C)(C)c1ccc(Cn2c(=N)n(CC(O)c3ccco3)c3ccccc32)cc1 (stereo not drawn),i,-7.3*,i,i,i,-6.2*,/,/,/,/,67%*,i,TRPC4 sel inh 2=37%*;TRPC4 spec=11%*;HEK293 MPD ctr 2-1=i;HEK293 MPD ctr-1=8.7%*
Cc1cc(S(=O)(=O)Nc2cccc(C(=O)O)c2)c(C)c(S(=O)(=O)c2ccc(Cl)cc2)c1,i,i,i,i,i,0.35,/,/,/,/,/,/,
Cc1c(NC(=O)C(C)OC(=O)c2ccc(Br)o2)c(=O)n(-c2ccccc2)n1C (stereo not drawn),i,i,i,i,i,0.43,/,/,/,/,/,/,
O=C(O)c1cn(-c2ccc(F)cc2)c2cc(Cl)c(F)cc2c1=O,i,i,i,i,i,-1.3,/,/,/,/,/,/,
COc1cc(/C=C/C(=O)CC(=O)/C=C/c2ccc(O)c(OC)c2)ccc1O,i,i,84*,i,75*,-1.2,+,i,380%*,i,i,524%*,
O=C1CCc2cc(S(=O)(=O)Nc3ccccc3)cc3c2N1CC3,i,i,i,i,i,0.19,/,/,/,/,/,/,
COc1cc(C(=O)NNC(=O)C2CC2)cc(OC)c1OC,i,i,i,i,i,1.3,/,/,/,/,/,/,

# Screening results deposited in PubChem by Johns Hopkins Ion Channel Center.
